Results published in PMC5198934 (Saudi Journal of Biological Sciences, 2015).
Values after ≈ are worked out from the molar mass of the structure shown.

Key:
[1] = DPPH radical scavenging assay; details: 30 min, absorbance at 517 nm, triplicate, mean ± SD
Procedure, shortened: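 DPPH dissolved in methanol (180 µL) mixed with 20 µL methanolic compound solutions at 0.1, 1, 10 and 100 μg/mL. Mixture shaken, held 30 min at room temperature in dark, A517. Controls: methanol blank, ascorbic acid positive. Triplicate. % scavenging = (A blank − A test)/A blank × 100; IC50 from concentration–scavenging plot.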

[2] = ABTS radical scavenging assay; details: 10 min, absorbance at 734 nm, triplicate, mean ± SD
Procedure, shortened: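 ABTS•+ formed from 7 mM ABTS in water plus 2.45 mM potassium persulfate, kept dark at room temperature 12–16 h, then diluted in methanol to A734 0.70 ± 0.02 at 30 °C. Methanolic compound dilutions (20 µL) added to 180 µL radical, 10 min in dark, A734. Controls: methanol blank, ascorbic acid reference. Fresh radical each run. Triplicate. % scavenging versus blank gives IC50.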

FRAP assay = details: for FRAP (10 μg/mL): absorbance at 593 nm, 30 min, triplicate
Procedure, shortened: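 Working reagent: 300 mM acetate buffer pH 3.6, 10 mM TPTZ in 40 mM HCl, and 20 mM FeCl3·6H2O, mixed 10:1:1 and warmed to 37 °C. Methanolic samples reacted 30 min. Ascorbic acid in water used as standard, methanol as blank. Fe²⁺–TPTZ complex read at 593 nm. Triplicate, mean reported.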

Hela cancer cell = assay: SRB anticancer assay, Hela cells; type: cell-based, Human
Procedure, shortened: (§1)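 HeLa cells were grown in DMEM; CaSki and MDCK in RPMI-1640. All media had 10% FBS and 1% antibiotic–antimycotic, at 37 °C, 5% CO2. Cells seeded at 5×10^3/well overnight, triplicate, then given four concentrations for 48 h. Untreated cells served as control. SRB staining: ice-cold 70% acetone fixation, 0.4% SRB, Tris solubilisation, A540. IC50 from cancer lines, CC50 from MDCK, TI derived.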

Caski cancer cell = assay: SRB anticancer assay, Caski cells; type: cell-based
Procedure, shortened: as §1

[3] = SRB cytotoxicity assay, MDCK cells; type: cell-based, canine; details: dog
Procedure, shortened: as §1

IC50 DPPH [1] [µg/mL]	IC50 ABTS [2] [µg/mL]	IC50 (Hela cancer cell; Homo sapiens, HeLa, 48 h, read-out: IC50 Hela) [µg/mL]	IC50 (Caski cancer cell; Homo sapiens, Ca-Ski, 48 h, read-out: IC50 Caski) [µg/mL]	SMILES	FRAP absorption value (FRAP assay; Fe3+ reducing power) [nm]	FRAP (10 μg/mL) (FRAP assay)	TI (therapeutic index) (Hela cancer cell; CC50 MDCK / IC50 Hela)	TI (therapeutic index) (Caski cancer cell; CC50 MDCK / IC50 Caski)	CC50 at 48 h [3] [µg/mL]
10.75 ± 0.66 (≈ 61 µM)	4.760 ± 0.05 (≈ 27 µM)			O=C1O[C@H]([C@@H](O)CO)C(O)=C1O [Ascorbic acid]	2.140	2.140 ± 0.78			
33.16 ± 1.60	86.29 ± 2.11	4.5 ± 0.08	5.64 ± 0.11	COc1ccc2cc3[n+](cc2c1OC)CCc1cc2c(cc1-3)OCO2 [Berberine]		0.001 ± 0.66	25.29	20.17	113.8 ± 0.51
